ChEMBL document CHEMBL1134405 (J Med Chem, 2001)
Each block holds one molecule with its values, some of them ahead of it. Calls of active or inactive are those of the source. The rule behind the calls is not given here. Peptide text beside a SMILES is read from it.

Tests used:
[1] = biological target: T1, Adenylate cyclase (Rattus norvegicus) (UniProt D4A3N4+P26770+Q04400+P26769+Q03343+P40146+Q8CFM9+P21932); assay: Adenylate cyclase stimulation; Inactive up to 100 uM.; assay type: protein assay
[2] = biological target: T1, Adenylate cyclase (Rattus norvegicus); assay: Maximum stimulation of adenylate cyclase.; assay type: protein assay
[3] = biological target: Glucagon receptor (Rattus norvegicus) (UniProt P30082); assay: (§1) Compound was evaluated for its ability to displace radiolabeled glucagon (inactive up to 100 uM)
Glucagon receptor (Rattus norvegicus), sequence (P30082 whole entry): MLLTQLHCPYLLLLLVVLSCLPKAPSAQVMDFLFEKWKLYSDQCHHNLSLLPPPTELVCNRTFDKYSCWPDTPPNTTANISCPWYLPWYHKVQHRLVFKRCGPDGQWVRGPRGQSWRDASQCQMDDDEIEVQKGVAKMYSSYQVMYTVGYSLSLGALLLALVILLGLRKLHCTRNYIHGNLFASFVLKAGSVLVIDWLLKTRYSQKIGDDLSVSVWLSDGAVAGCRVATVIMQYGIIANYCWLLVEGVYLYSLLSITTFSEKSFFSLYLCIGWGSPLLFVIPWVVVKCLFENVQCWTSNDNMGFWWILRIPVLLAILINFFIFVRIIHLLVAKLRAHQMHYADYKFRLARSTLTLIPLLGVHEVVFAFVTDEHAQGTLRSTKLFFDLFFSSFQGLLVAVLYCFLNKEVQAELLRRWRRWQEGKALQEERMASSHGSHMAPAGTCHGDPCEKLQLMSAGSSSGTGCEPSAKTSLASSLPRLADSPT
Outline: (§2)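 Incubation 10 min at 30 °C, then ice cooling and filtration on 0.45 μm cellulose acetate, gamma counting. Nonspecific binding taken with 1024 nM unlabeled peptide and subtracted. Read as % inhibition of specific binding. Triplicates, repeated twice.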

[4] = biological target: Glucagon receptor (Rattus norvegicus) (UniProt P30082); assay: Relative binding by measuring competition for glucagon receptor between [125]glucagon and the compound.; outline: as §2
[5] = biological target: T1, Adenylate cyclase (Rattus norvegicus); assay: Relative potency was evaluated by measuring potency for conversion of [alpha-32P]ATP to cyclic 3',5'-AMP relative to glucagon; assay type: protein assay
[6] = biological target: Glucagon receptor (Rattus norvegicus) (UniProt P30082); assay: Relative binding was evaluated by measuring competition for glucagon receptor between [125I]glucagon and the compound.
[7] = A dose-response plot was obtained by determining the response when the concentration of glucagon was varied while the concentration was kept same.
Glucagon receptor [8] = biological target: T2, Glucagon receptor (Rattus norvegicus, UniProt P30082); assay: IC50 value was expressed as inhibition of [125]glucagon specific binding.; outline: as §2
T2 sequence (P30082 whole entry): as above

[9] = pA2 value, a dose-response plot was obtained by determining the response when the concentration of glucagon was varied while the concentration was kept same.
Glucagon receptor [10] = biological target: T2, Glucagon receptor; assay: as §1
Glucagon receptor [11] = biological target: T2, Glucagon receptor; assay: Compound was evaluated for its ability to displace radiolabeled glucagon; outline: as §2
[12] = biological target: T1, Adenylate cyclase (Rattus norvegicus); assay: Adenylate cyclase activity of the compound, evaluated for the percentage maximum stimulation; assay type: protein assay
Outline: (§3)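 Rat liver plasma membranes (male Sprague–Dawley, 200–250 g; sucrose-gradient purified), 35 μg protein in 0.1 mL with 1 mM [α-32P]ATP, 5 mM MgCl2, GTP, 1 mM EDTA, 1 mM cAMP plus [3H]cAMP tracer, 25 mM Tris pH 7.5, 0.4% BSA, phosphocreatine/creatine kinase regeneration. Labeled cAMP isolated by sequential Dowex and alumina chromatography.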

[13] = biological target: T1, Adenylate cyclase (Rattus norvegicus); assay: Adenylate cyclase activity of the compound, expressed as effective concentration (inactive up to 100 uM); assay type: protein assay
Outline: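 Adenylate cyclase in rat liver plasma membranes (35 μg protein), in 0.1 mL of 1 mM [α-32P]ATP, 5 mM MgCl2, […], 1 mM EDTA, 1 mM cAMP with [3H]cAMP tracer, 25 mM Tris pH 7.5, 0.4% BSA, plus a phosphocreatine/creatine phosphokinase regenerating system. [32P]cAMP isolated on Dowex and alumina columns.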

Glucagon receptor [14] = biological target: T2, Glucagon receptor; assay: IC50 value was expressed for inhibition of [125]glucagon specific binding.; outline: as §2
Adenylate cyclase [15] = assay: Adenylate cyclase activity of the compound, expressed as effective concentration; assay type: protein assay; outline: as §3
Adenylate cyclase [16] = assay: Effective concentration required for 50% conversion of [alpha-32P]ATP to cyclic 3',5'-AMP.; assay type: protein assay; outline: as §3

Relative potency [5]: < 0.0001%
Relative binding [6]: < 0.0001%
Molecule: H-HSQGTF-OH

IC50 (Glucagon receptor [8]): 249 nM
Molecule: CSCC[C@H](NC(=O)[C@H](CC(C)C)NC(=O)[C@H](Cc1c[nH]c2ccccc12)NC(=O)[C@H](CCC(N)=O)NC(=O)[C@@H](NC(=O)[C@H](Cc1ccccc1)NC(=O)[C@H](CC(=O)O)NC(=O)[C@H](CCC(N)=O)NC(=O)[C@H](C)NC(=O)[C@H](CCCN=C(N)N)NC(=O)[C@H](CCCN=C(N)N)NC(=O)[C@H](CO)NC(=O)[C@H](CC(=O)O)NC(=O)[C@H](CC(C)C)NC(=O)[C@H](Cc1ccc(O)cc1)NC(=O)[C@H](CCCCN)NC(=O)[C@H](CO)NC(=O)[C@H](Cc1ccc(O)cc1)NC(=O)Cc1ccccc1)C(C)C)C(=O)N[C@@H](CC(N)=O)C(=O)N[C@H](C(N)=O)[C@@H](C)O (HELM PEPTIDE1{[O=C(Cc1ccccc1)[*:2]].Y.S.K.Y.L.D.S.R.R.A.Q.D.F.V.Q.W.L.M.N.T.[am]}$$$$V2.0)
pA2 [7]: 7.37

IA [1]: Inactive up to 100 uM
Max stimulation [2]: 0%
Relative binding [4]: 0.19%
Molecule: CSCC[C@H](NC(=O)[C@H](CC(C)C)NC(=O)[C@H](Cc1c[nH]c2ccccc12)NC(=O)[C@H](CCC(N)=O)NC(=O)[C@@H](NC(=O)[C@H](Cc1ccccc1)NC(=O)[C@H](CC(=O)O)NC(=O)[C@H](CCC(N)=O)NC(=O)[C@H](C)NC(=O)[C@H](CCCN=C(N)N)NC(=O)[C@H](CCCN=C(N)N)NC(=O)[C@H](CO)NC(=O)[C@H](CC(=O)O)NC(=O)[C@H](CC(C)C)NC(=O)[C@H](Cc1ccc2ccccc2c1)NC(=O)[C@H](CCCCN)NC(=O)[C@H](CO)NC(=O)[C@H](Cc1ccc2ccccc2c1)NC(C)=O)C(C)C)C(=O)N[C@@H](CC(N)=O)C(=O)N[C@H](C(N)=O)[C@@H](C)O (HELM PEPTIDE1{[ac].[O=C([C@H](Cc1ccc2ccccc2c1)N[*:1])[*:2]].S.K.[O=C([C@H](Cc1ccc2ccccc2c1)N[*:1])[*:2]].L.D.S.R.R.A.Q.D.F.V.Q.W.L.M.N.T.[am]}$$$$V2.0)
pA2 [7]: 6.87

Relative potency [5]: < 0.0001%
Relative binding [4]: < 0.0001%
Molecule: CC(C)C[C@H](NC(=O)[C@H](Cc1ccc(O)cc1)NC(=O)[C@H](CCCCN)NC(=O)[C@H](CO)NC(=O)[C@H](Cc1ccc(O)cc1)NC(=O)[C@H](CC(=O)O)NC(=O)[C@H](CO)NC(=O)[C@@H](NC(=O)[C@H](Cc1ccccc1)NC(=O)[C@@H](NC(=O)CNC(=O)[C@H](CCC(N)=O)NC(=O)[C@H](CO)NC(=O)[C@@H](N)Cc1c[nH]cn1)[C@@H](C)O)[C@@H](C)O)C(=O)N[C@@H](CC(=O)O)C(=O)O

IC50 (Glucagon receptor [11]): 48 nM
Molecule: H-SQGTTSEYSKYLDSRRAQDFVQWLMNT-NH2
pA2 [9]: 8.2

Relative potency [5]: 0.0001%
Relative binding [4]: 0.0001%
Molecule: CC(C)C[C@H](NC(=O)[C@H](Cc1ccc(O)cc1)NC(=O)[C@H](CCCCN)NC(=O)[C@H](CO)NC(=O)[C@H](Cc1ccc(O)cc1)NC(=O)[C@H](CC(=O)O)NC(=O)[C@H](CO)NC(=O)[C@@H](NC(=O)[C@H](Cc1ccccc1)NC(=O)[C@@H](NC(=O)CNC(=O)[C@H](CCC(N)=O)NC(=O)[C@H](CO)NC(=O)[C@@H](N)Cc1c[nH]cn1)[C@@H](C)O)[C@@H](C)O)C(=O)N[C@@H](CC(N)=O)C(=O)N[C@@H](CO)C(=O)N[C@@H](CCCN=C(N)N)C(=O)O

Max stimulation [2]: 0%
IA [3]: Inactive up to 100 uM
Relative binding [4]: 0%
IA [13]: Inactive up to 100 uM
Molecule: H-HSQGTFTSDYS-NH2

Continued, molecule first:

Molecule: H-DSRRAQDFVQWL-NH2
IA [1]: Inactive up to 100 uM
Max stimulation [2]: 0%
IA [3]: Inactive up to 100 uM
Relative binding [4]: 0%

Molecule: CSCC[C@H](NC(=O)[C@H](CC(C)C)NC(=O)[C@H](Cc1c[nH]c2ccccc12)NC(=O)[C@H](CCC(N)=O)NC(=O)[C@@H](NC(=O)[C@H](Cc1ccccc1)NC(=O)[C@H](CC(=O)O)NC(=O)[C@H](CCC(N)=O)NC(=O)[C@H](C)NC(=O)[C@H](CCCN=C(N)N)NC(=O)[C@H](CCCN=C(N)N)NC(=O)[C@H](CO)NC(=O)[C@H](CC(=O)O)NC(=O)[C@H](CC(C)C)NC(=O)[C@H](Cc1ccc(O)cc1)NC(=O)[C@H](CCCCN=C(N)N)NC(=O)[C@H](CO)NC(=O)[C@H](Cc1ccc(O)cc1)NC(=O)[C@H](CC(=O)O)NC(=O)[C@H](CO)NC(=O)[C@@H](NC(=O)[C@H](Cc1ccccc1)NC(=O)[C@@H](NC(=O)CNC(=O)[C@H](CCC(N)=O)NC(=O)[C@H](CO)NC(=O)[C@H](Cc1c[nH]cn1)Nc1c([N+](=O)[O-])cc([N+](=O)[O-])cc1[N+](=O)[O-])[C@@H](C)O)[C@@H](C)O)C(C)C)C(=O)N[C@@H](CC(N)=O)C(=O)N[C@H](C(=O)O)[C@@H](C)O
pA2 [9]: 8.16
IC50 (Glucagon receptor [10]): 15 nM

Molecule: CSCC[C@H](NC(=O)[C@H](CC(C)C)NC(=O)[C@H](Cc1c[nH]c2ccccc12)NC(=O)[C@H](CCC(N)=O)NC(=O)[C@@H](NC(=O)[C@H](Cc1ccccc1)NC(=O)[C@H](CC(=O)O)NC(=O)[C@H](CCC(N)=O)NC(=O)[C@H](C)NC(=O)[C@H](CCCN=C(N)N)NC(=O)[C@H](CCCN=C(N)N)NC(=O)[C@H](CO)NC(=O)[C@H](CC(=O)O)NC(=O)[C@H](CC(C)C)NC(=O)[C@H](Cc1ccc(O)cc1)NC(=O)[C@H](CCCCN)NC(=O)[C@H](CO)NC(=O)[C@H](Cc1ccc(O)cc1)NC(=O)[C@H](CCC(=O)O)NC(=O)[C@H](CO)NC(=O)[C@@H](NC(=O)[C@H](Cc1ccccc1)NC(=O)[C@@H](NC(=O)CNC(=O)[C@H](CCC(N)=O)NC(=O)[C@@H](N)CO)[C@@H](C)O)[C@@H](C)O)C(C)C)C(=O)N[C@@H](CC(N)=O)C(=O)N[C@H](C(N)=O)[C@@H](C)O
pA2 [9]: 7.25
IC50 (Glucagon receptor [11]): 3.75 nM

Molecule: GLUCAGON [listing 1 of 2 here]
Max stimulation [12]: 100%
Relative binding [4]: 100%

Molecule: H-YSKYLDSRRAQ-NH2
IA [1]: Inactive up to 100 uM
Max stimulation [2]: 0%
IA [3]: Inactive up to 100 uM
Relative binding [4]: 0%

Molecule: H-TFTSDYSKYLDS-NH2
Max stimulation [2]: 0%
IA [3]: Inactive up to 100 uM
Relative binding [4]: 0%
IA [13]: Inactive up to 100 uM

Molecule: CSCC[C@H](NC(=O)[C@H](CC(C)C)NC(=O)[C@H](Cc1c[nH]c2ccccc12)NC(=O)[C@H](CCC(N)=O)NC(=O)[C@@H](NC(=O)[C@H](Cc1ccccc1)NC(=O)[C@H](CC(=O)O)NC(=O)[C@H](CCC(N)=O)NC(=O)[C@H](C)NC(=O)[C@H](CCCN=C(N)N)NC(=O)[C@H](CCCN=C(N)N)NC(=O)[C@H](CO)NC(=O)[C@H](CC(=O)O)NC(=O)[C@H](CC(C)C)NC(=O)[C@H](Cc1ccc2ccccc2c1)NC(=O)[C@H](CCCCN)NC(=O)[C@H](CO)NC(=O)[C@H](Cc1ccc(O)cc1)NC(=O)CCCc1ccccc1)C(C)C)C(=O)N[C@@H](CC(N)=O)C(=O)N[C@H](C(N)=O)[C@@H](C)O (HELM PEPTIDE1{[O=C(CCCc1ccccc1)[*:2]].Y.S.K.[O=C([C@H](Cc1ccc2ccccc2c1)N[*:1])[*:2]].L.D.S.R.R.A.Q.D.F.V.Q.W.L.M.N.T.[am]}$$$$V2.0)
pA2 [9]: 6.7
IC50 (Glucagon receptor [14]): 781 nM

Molecule: Ac-FTSDYSKYL-NH2
IA [1]: Inactive up to 100 uM
Max stimulation [2]: 0%
IA [3]: Inactive up to 100 uM
Relative binding [4]: 0%

Molecule: CC(C)C[C@H](NC(=O)[C@H](Cc1ccc(O)cc1)NC(=O)[C@H](CCCCN)NC(=O)[C@H](CO)NC(=O)[C@H](Cc1ccc(O)cc1)NC(=O)[C@H](CC(=O)O)NC(=O)[C@H](CO)NC(=O)[C@@H](NC(=O)[C@H](Cc1ccccc1)NC(=O)[C@@H](NC(=O)CNC(=O)[C@H](CCC(N)=O)NC(=O)[C@H](CO)NC(=O)[C@@H](N)Cc1c[nH]cn1)[C@@H](C)O)[C@@H](C)O)C(=O)N[C@@H](CC(=O)O)C(=O)N[C@@H](CO)C(=O)N[C@@H](CCCN=C(N)N)C(=O)N[C@@H](CCCN=C(N)N)C(=O)N[C@@H](C)C(=O)N[C@@H](CCC(N)=O)C(=O)N[C@@H](CC(=O)O)C(=O)N[C@@H](Cc1ccccc1)C(=O)N[C@H](C(=O)N[C@@H](CCC(N)=O)C(=O)O)C(C)C
Relative potency [5]: 0.0002%
Relative binding [4]: 0.0002%

Molecule: GLUCAGON [listing 2 of 2 here]
EC50 (Adenylate cyclase [15]): 5.9 nM
EC50 (Adenylate cyclase [16]): 8 nM

Molecule: Ac-FTSDYSKYLDSRRAQDFVQWLMNT-NH2
pA2 [7]: 6.57
IC50 (Glucagon receptor [8]): 31 nM
